Data set [1] can be described thus: Self-aggregation of SDPM1 by Thioflavin T. It is filed as physicochemical. Particulars: SDPM1 added alone, over time.
Data set [2] relates to Aβ1–40/1–42 in APPswePSEN1(A246E) mouse brain. Description: Aβ1–40/1–42 immunostaining of brain. It is filed as in vivo. The note with it: for Aβ1–40/42 immunostaining signal, % of control: young, with adjuvant. The method in brief: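 After monthly s.c. streptavidin-peptide conjugate immunization with adjuvant, brains were collected after PBS exsanguination and bisected, then snap-frozen or fixed overnight in 2% paraformaldehyde. Some sagittal sections were pretreated with 90% formic acid for 4 min. Sections were blocked 2 h in 10% goat serum, given rabbit anti-Aβ1–40/42 overnight at 4°C, then Cy3 secondary for 1 h. Eight to twelve sections 80 µm apart were imaged at 10X with a fixed threshold.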

In data set [3] the test system is Aβ1–40 peptide (amyloid aggregation). Description: Thioflavin T amyloid formation assay, Aβ1–40. It is filed as biochemical. Particulars: Aβ1–40 50µM + peptide 50µM, 5 days, 37°C, n=3 (Fig 1C). The method in brief:
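Aβ1–40 (50 µM; stored frozen in DMSO) was mixed with equimolar test peptide (50 µM) and incubated 5 days at 37°C until amyloid formation saturated. Thioflavin T was then added, and signal was read at 490 nm with excitation at 445 nm.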

The test system of data set [4] is monovalent Aβ1–42 peptide. The note with it: ref Kang et al., 2003; cited from earlier work.
Data set [5] relates to Aβ amyloid species in APPswePSEN1(A246E) cortex. Nature of the data set: Aβ/APP immunoblot of soluble cortex fraction. The note with it: immunoblot (Fig 3G). It is filed as in vivo, mouse. (A western blot detects proteins with antibodies after separation by electrophoresis.)
For a further data set, the system named is Aβ1–42 peptide. Nature of the data set: Amyloid trapping assay, SDS-PAGE and Aβ1–40/42 immunoblot. It is filed as biochemical. Particulars: SDS-PAGE/immunoblot after mixing with Aβ1–42 (Fig 1G, 1H). The method in brief: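 Aβ1–42 (50 µM) incubated with equimolar test peptide (50 µM) or 1:500 immune serum for 5 h at 37°C. A subset of mixtures was boiled in SDS with reducing agent and run on 10–20% Tris-tricine gels, then transferred to nitrocellulose. Blots were blocked in TBST/5% milk and probed with rabbit anti-Aβ1–40/42 at 1:10,000 in TBST/2.5% milk.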

The subject of data set [6] is monovalent Aβ1–40 peptide. The note with it: ref Kang et al., 2003; cited from earlier work.
In the next data set the test system is SDPM1 / SDPM2 peptide. Description: Serum antibody titer to SDPM1/SDPM2 after immunization. It is filed as in vivo, mouse. Particulars: for SDPM1-specific antibody titer (SDPM1 minus SDPM2 titer): average, SEM, n=7–12 animals (Fig 2A); for antibody titers to SDPM1 and SDPM2: young (5 to 12 months), end of experiment (S2A).
The test system of data set [7] is Aβ1–40 in APPswePSEN1(A246E) mouse brain. Description: Aβ1–40 brain peptide level. It is filed as in vivo. The note with it: with adjuvant. In a few lines: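 Transgenic mice received monthly subcutaneous injections of biotinylated test peptide (100 µg) conjugated overnight at 4°C to 25 µg streptavidin in TBS, emulsified 1:1 with adjuvant. TiterMax Gold was used first, then Freund's incomplete. Schedules ran 5–12 months (8 injections) or 12–18 months (7). Mock controls got TBS plus adjuvant. Brain Aβ1–40 ELISA was read at 450 nm against peptide standard curves and reported as µg/g wet brain weight.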

Data set [8] relates to Aβ1–42 peptide (amyloid aggregation). Description: Thioflavin T amyloid formation assay, Aβ1–42. It is filed as biochemical. The note with it: Aβ1–42 50µM + peptide 50µM, 5 hours, 37°C, n=3 (Fig 1C). The method in brief:
(§1)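 Aβ1–40 or Aβ1–42 (50 µM) was mixed equimolar with peptide (50 µM) at 37°C until amyloid formation saturated: 5 days for Aβ1–40, 5 hours for Aβ1–42. Time courses set the read point. Thioflavin T was then added and read at 490 nm with excitation at 445 nm. Aβ alone served as positive control; peptide alone was read as background.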

The test system of data set [9] is APPswePSEN1(A246E) mouse brain. Nature of the data set: Brain inflammation immunostaining. It is filed as in vivo. The note with it: young and old; for reduction of CD68 immunostaining: significant (Fig 5D); for GFAP staining signal: with adjuvant (Fig 5C); for Iba1 staining signal: with adjuvant (Fig 5E).
In a further data set the test system is Aβ amyloid. Description: Serum antibody titer to Aβ amyloid after immunization. It is filed as in vivo, mouse. Particulars: for Aβ amyloid antibody titer: young, significant vs Mock (Fig 2C).
For data set [10], the system named is low molecular weight Aβ amyloid from COS7 cells transfected with APPswe. Description: Precipitation from APPswe-transfected COS7 lysates. It is filed as binding, human. Particulars: COS7 lysate 1mg; antibody 10µg or biotin-SDPM1 50µg (Fig 1I, S1A). The method in brief: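 COS7 cells grown in DMEM/10% FCS were transfected at 40% confluence with V5-tagged human APP695, wild type or Swedish. At 48 h cells were lysed in 1% NP40/0.1% SDS/deoxycholate/EDTA buffer with protease inhibitors, sonicated and cleared at 16000g. Lysate (1 mg) was incubated overnight at 4°C with antibody (10 µg) or biotinylated peptide (50 µg), the latter captured on streptavidin agarose. Precipitates were analysed by SDS-PAGE and Aβ immunoblot.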

Data set [11] deals with Aβ1–42 in APPswePSEN1(A246E) mouse brain. Nature of the data set: Aβ1–42 brain peptide level. It is filed as in vivo. Particulars: with adjuvant.
Another data set relates to APPswePSEN1(A246E) mice. Nature of the data set: Morris water maze. It is filed as in vivo, mouse.
For data set [12], the system named is fibrillar Aβ amyloid plaques in APPswePSEN1(A246E) mouse brain. Nature of the data set: Amyloid plaque burden, number and area. It is filed as in vivo.
The test system of data set [13] is amyloid plaques in AD brain. Particulars: ref Kang et al., 2003; cited from earlier work.
Data set [14] deals with Aβ amyloid (Aβ1–40 or Aβ1–42). Nature of the data set: Thioflavin T amyloid formation assay, Aβ form not distinguished. It is filed as biochemical. The note with it: peptide 50µM + Aβ1–40 or Aβ1–42 50µM, 37°C, n=3 (Fig 1C). In a few lines: as §1
[15] abbreviates: old, in most instances (Fig 3D–F).
Setting [16] is: young, in all instances, n=7–12 animals (Fig 3A–C).
[17] abbreviates: young, soluble and insoluble, cortex, hippocampus (Fig 3A, B).

Positions of bridges follow the written chain, without caps; N, C: chain ends. Residues, ends and D or L forms follow the SMILES beside them. *: point of attachment. Biotin = O=C1N[C@H]2[C@H](CS[C@H]2CCCCC(=O)*)N1

As for `CC(C)C[C@@H]1NC(=O)[C@H](CCCNC(=N)N)NC(=O)[C@H](Cc2c[nH]c3ccccc23)NC(=O)[C@H](CCCNC(=N)N)NC(=O)CNC(=O)CNC(=O)[C@H](CCCCN)NC(=O)CNC(=O)[C@H](Cc2c[nH]c3ccccc23)NC(=O)[C@H](CC(=O)O)NC(=O)[C@@H](NC(=O)[C@H](CCC(=O)O)NC(=O)[C@H](C)NC(=O)CCCC[C@@H]2SC[C@@H]3NC(=O)N[C@@H]32)CSSC[C@@H](C(=O)NCC(=O)N2CCC[C@H]2C(=O)O)NC(=O)[C@H](C)NC(=O)[C@H](CCC(=O)O)NC(=O)[C@H]([C@@H](C)O)NC(=O)[C@H](CCCCN)NC(=O)CNC(=O)[C@H](CO)NC(=O)[C@H](C)NC(=O)CNC(=O)[C@@H]2CCCN2C(=O)[C@H](Cc2c[nH]c3ccccc23)NC1=O` [SDPM1] (Biotin-AECDWGKGGRWRLWPGASGKTEACGP-OH; disulfide 3-24; C-terminus assumed), the “Thioflavin T signal of peptide alone (amyloid self-formation)” value in [1] was “did not lead to development of increased Thioflavin T signal over time”. Also, the “Aβ1–40/42 immunostaining signal, % of control” value was found to be 25±6% in data set [2] (cortex) and 14±3% in data set [2] (hippocampus). In addition, in [2] (old, with adjuvant (S2C)), the “Aβ1–40/42 staining signal” value is “also reduced in old mice”. For the same compound, the “inhibition of amyloid aggregation” value in data set [3] and in data set [8] was “over 60%” in each case. In addition, the “binding to monovalent Aβ1–42 peptide” value in [4] is “does not bind monovalent Aβ1–40 or Aβ1–42 peptide”. Also, in data set [5], the “high and low MW Aβ amyloid species” value was “large reductions in both high and low MW Aβ amyloid species”. The “effect on high MW Aβ aggregate formation” value in the data set with Aβ1–42 peptide is “reduced formation of high molecular weight (MW) Aβ aggregates”. Moreover, the “size of trapped Aβ forms (trimers and tetramers)” value in the data set with Aβ1–42 peptide was 12–16 kDa. Besides, in [6], the “binding to monovalent Aβ1–40 peptide” value is recorded as “does not bind monovalent Aβ1–40 or Aβ1–42 peptide”. Besides, the “SDPM1-specific antibody titer (SDPM1 minus SDPM2 titer)” value in the data set with SDPM1 / SDPM2 peptide (old (12 to 18 months), with adjuvant) was determined as 29 ± 6 µg/mL; in the data set on SDPM1 / SDPM2 peptide (young, without adjuvant), 5 ± 1 µg/mL. For the same compound, in the data set with SDPM1 / SDPM2 peptide (with adjuvant, young and old (Fig 2B)), the predominant antibody subtype result is “IgG1”. Besides, in the data set on SDPM1 / SDPM2 peptide (without adjuvant), the “antibody titers to SDPM1 and SDPM2” value fell in the range of 2 to 15 µg/mL. Also, the “antibody titers to SDPM1 and SDPM2 vs without adjuvant” value with SDPM1 / SDPM2 peptide (young, with adjuvant (S2A)) is “increased titers to SDPM1 and SDPM2”. Besides, in the data set on SDPM1 / SDPM2 peptide (young, without adjuvant (S2A)), the “SDPM1 titers relative to SDPM2 titers” value is reported as “increased SDPM1 titers relative to SDPM2”. Also, the “reduction in Aβ1–40 peptide level” value in data set [7] (setting [15]) and in [7] (setting [16]) was “greater than 50%” throughout. For the same compound, the “Aβ1–40 cerebellum level” value in data set [7] (young, cerebellum (Fig 3C)) is reported as “significantly reduced”. In data set [7] (setting [17]), the “Aβ1–40 brain level, significance of reduction” value is “significant reduction in both soluble and insoluble Aβ1–40 and Aβ1–42”. Also, the “reduction of CD68 immunostaining” value is reported as not below 50% in data set [9] (cortex, with adjuvant) and not below 50% in data set [9] (hippocampus, with adjuvant). Also, the GFAP staining signal entry in data set [9] is listed as “no significant changes”. Also, in data set [9], the Iba1 staining signal result is “no significant changes”. Moreover, the “CD3, CD4, CD8, B220 brain parenchymal staining” value in data set [9] (with adjuvant, not shown) is “no evidence for brain parenchymal staining”. In the data set with Aβ amyloid (old, with adjuvant, Mock 11±6µg/mL, did not reach statistical significance (Fig 2C)), the “Aβ amyloid (Aβ1–40/42) antibody titer” value turned out to be 23 ± 7 µg/mL. For the same compound, the “Aβ amyloid antibody titer” value came out at 21 ± 7 µg/mL in the data set with Aβ amyloid (with adjuvant, Mock 5±2µg/mL) and 5 ± 1 µg/mL in the data set on Aβ amyloid (without adjuvant, Mock 1±1 µg/mL). Further, the “precipitation of low MW Aβ amyloid from APPswe cells” value in [10] is “tetramer Aβ amyloid precipitated from APPswe-transfected cells”. Besides, the “reduction in Aβ1–42 peptide level” value in [11] (setting [15]) was “greater than 50%”; in data set [11] (old, insoluble fraction, cortex (Fig 3D)), 65–75%; in data set [11] (old, insoluble fraction, hippocampus (Fig 3E)), 65–75%; in data set [11] (setting [16]) it was “greater than 50%”. Further, in data set [11] (setting [17]), the “Aβ1–42 brain level, significance of reduction” value was “significant reduction in both soluble and insoluble Aβ1–40 and Aβ1–42”. In addition, the escape latency entry with APPswePSEN1(A246E) mice (old (12 to 18 mo), with adjuvant (Fig 4D)) is “no improvement”. Also, in the data set with APPswePSEN1(A246E) mice (old (12 to 18 mo), with adjuvant (Fig 4E)), the probe test result is recorded as “no improvement”. Moreover, the “probe test, time in platform quadrant” value with APPswePSEN1(A246E) mice (young (5 to 12 mo), with adjuvant (Fig 4B)) was “improved significantly compared to controls, spending almost the same amount of time in the appropriate quadrant as WT animals”. Moreover, the “Thioflavin S staining of fibrillar amyloid (images)” value in [12] (hippocampus and cortex (Fig 2D, S3–4), similar with Congo Red (not shown)) is “dramatically reduced”. The “amyloid plaque burden, plaque number, plaque area, Thioflavin S staining” value in [12] (old, s.c. once a month with adjuvant, 12 to 18 months (Fig 2E–G, S2B)) was “highly significant reductions in amyloid plaque burden, plaque number, plaque area, and Thioflavin S staining”. The “binding to amyloid plaques in AD brain” value in [13] was “most efficacious in binding amyloid plaques in AD brain”.
On to DWGKGGRWRLWPGASGKTEA [SDPM2], for which the “Aβ staining levels vs mock-immunized” value in data set [2] (S2C) is reported as “not significantly reduced, though it trended downward compared to mock-immunized animals”. Moreover, the “Thioflavin T signal decrease” value in [14] is listed as “no significant decrease in Thioflavin T signal”. For the same compound, the “effect on high MW Aβ aggregate formation” value in the data set with Aβ1–42 peptide is reported as “had no effect on Aβ amyloid formation in vitro”. Moreover, the SDPM1-specific antibody titers result with SDPM1 / SDPM2 peptide (any condition (Fig 2A)) was “never showed SDPM1-specific antibody titers under any conditions”. Besides, the “antibody titers to SDPM1 and SDPM2” value in the data set on SDPM1 / SDPM2 peptide (without adjuvant) lay within 2 to 15 µg/mL. In addition, in data set [9], the GFAP staining signal result was “no significant changes” and the Iba1 staining signal entry is recorded as “no significant changes”.
